Assay results published in ChEMBL document CHEMBL3739412, “Addressing cytotoxicity of 1,4-biphenyl amide derivatives: Discovery of new potent and selective 17β-hydroxysteroid dehydrogenase type 2 inhibitors” (Bioorg Med Chem Lett, 2016).
Activity calls are given as the source filed them. The calls are words filed in the database; no cut-off is given here.

Experiments:
[1] = molecular target: T1, 17-beta-hydroxysteroid dehydrogenase type 2 (Homo sapiens) (UniProt P37059); assay: Inhibition of 17beta-HSD2 in human placental microsomal fraction using E2/NAD+ as substrate/cofactor at 1 uM after 20 mins by HPLC analysis; details: Placenta
T1 sequence (whole entry): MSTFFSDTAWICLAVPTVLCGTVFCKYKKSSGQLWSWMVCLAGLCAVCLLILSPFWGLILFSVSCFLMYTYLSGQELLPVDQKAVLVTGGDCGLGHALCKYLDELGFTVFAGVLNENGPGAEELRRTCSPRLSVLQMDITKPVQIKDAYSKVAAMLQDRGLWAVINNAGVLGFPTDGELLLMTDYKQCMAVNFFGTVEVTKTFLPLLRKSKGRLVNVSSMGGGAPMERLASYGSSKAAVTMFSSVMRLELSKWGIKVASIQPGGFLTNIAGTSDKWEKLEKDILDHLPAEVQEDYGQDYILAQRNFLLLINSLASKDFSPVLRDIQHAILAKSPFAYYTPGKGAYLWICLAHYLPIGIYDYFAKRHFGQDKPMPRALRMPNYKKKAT
Outline: (§1)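 Enzyme source is human placenta, microsomal fraction. Substrate is estradiol (E2) at 500 nM, with NAD+ as cofactor. Values are the mean of at least two determinations, with standard deviation below 20%.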

[2] = molecular target: T2, 17-beta-hydroxysteroid dehydrogenase type 1 (Homo sapiens) (UniProt P14061); assay: Inhibition of 17beta-HSD1 in human placental cytosolic fraction using E1/NADH as substrate/cofactor at 1 uM after 10 mins by HPLC analysis
T2 sequence (whole entry): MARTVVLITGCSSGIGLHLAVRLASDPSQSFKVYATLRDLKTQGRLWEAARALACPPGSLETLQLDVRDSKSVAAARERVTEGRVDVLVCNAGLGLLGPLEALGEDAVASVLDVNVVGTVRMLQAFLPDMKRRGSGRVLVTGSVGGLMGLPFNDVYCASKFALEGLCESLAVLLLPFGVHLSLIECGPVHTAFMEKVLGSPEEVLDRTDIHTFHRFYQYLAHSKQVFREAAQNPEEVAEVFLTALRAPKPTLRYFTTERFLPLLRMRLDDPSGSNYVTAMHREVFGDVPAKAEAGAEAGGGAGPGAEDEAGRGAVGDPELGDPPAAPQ
Outline: (§2)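 Enzyme source is human placenta, cytosolic fraction. Substrate is estrone (E1) at 500 nM, with NADH as cofactor. Values are the mean of at least two determinations, with standard deviation below 20%.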

[3] = Half life in human liver S9 fraction at 1 uM after 5 to 60 mins by LC-MS/MS analysis; type: ADME, subcellular
[4] = Cytotoxicity against HEK293 cells assessed as cell viability at 6.25 uM after 66 hrs by MTT assay; type: cell-based; details: human, read-out: Activity
[5] = Cytotoxicity against HEK293 cells assessed as cell viability after 66 hrs by MTT assay; type: cell-based; details: human, read-out: LD50
Homo sapiens = species on record: Homo sapiens; assay: Selectivity ratio of IC50 for 17beta-HSD1 in human placental cytosolic fraction to IC50 for 17beta-HSD2 in human placental microsomal fraction
[6] = molecular target: T3, 17-beta-hydroxysteroid dehydrogenase type 1 (Homo sapiens, UniProt P14061); assay: Inhibition of 17beta-HSD1 in human placental cytosolic fraction using E1/NADH as substrate/cofactor after 10 mins by HPLC analysis; outline: as §2
T3 sequence (P14061 whole entry): T2 sequence (whole entry)

[7] = molecular target: T4, 17-beta-hydroxysteroid dehydrogenase type 2 (Homo sapiens, UniProt P37059); assay: Inhibition of 17beta-HSD2 in human placental microsomal fraction using E2/NAD+ as substrate/cofactor after 20 mins by HPLC analysis; parameters: species or system Placenta; outline: as §1
T4 sequence (P37059 whole entry): T1 sequence (whole entry)

inhibition [1]	inhibition [2]	Compound	also measured
16%	inactive	Cc1cccc(N2CCN(C(=O)c3cccc(O)c3)CC2)c1	
43%	inactive	CN(C(=O)c1ccc(Oc2ccc(O)cc2)cc1)c1cccc(O)c1	IC50 [6]: Not Active
inactive	inactive	COc1cccc(C(=O)N2CCN(c3cccc(OC)c3)CC2)c1	
15%	inactive	COc1cccc(S(=O)(=O)N2CCN(c3ccc(F)c(OC)c3)CC2)c1	
14%	inactive	COc1cccc(C(=O)N2CCN(c3ccccc3)CC2)c1	
55%	inactive	Cc1cccc(N(C)C(=O)c2ccc(Oc3ccccc3C)cc2)c1	IC50 [6]: Not Active
51%	13%	COc1cccc(N(C)C(=O)c2ccc(Oc3ccc(Cl)cc3)cc2)c1	
48%	inactive	O=S(=O)(c1cccc(O)c1)N1CCN(c2ccc(F)c(O)c2)CC1	
inactive	inactive	Cc1ccc(N2CCN(C(=O)c3cccc(O)c3)CC2)cc1	
27%	inactive	O=C(c1cccc(O)c1)N1CCN(c2ccccc2)CC1	
		Cc1ccc(Oc2ccc(C(=O)N(C)c3cccc(C)c3)cc2)cc1	IC50 [7]: 0.16 µM; IC50 ([6]; read-out: IC50): 26.3 µM; CC50 at 66 h [5]: 25 µM; Ratio IC50 (Homo sapiens): 168
		COc1ccc(Oc2ccc(C(=O)N(C)c3cccc(OC)c3)cc2)cc1	IC50 [7]: 0.31 µM; IC50 ([6]; read-out: IC50): 9.6 µM; CC50 at 66 h [5]: 25 µM; Ratio IC50 (Homo sapiens): 31
25%	inactive	O=S(=O)(c1cccc(O)c1)N1CCN(c2cccc(O)c2)CC1	
43%	inactive	COc1cccc(N(C)C(=O)c2ccc(Oc3ccc([N+](=O)[O-])cc3)cc2)c1	IC50 [6]: Not Active
59%	inactive	Cc1cccc(N(C)C(=O)c2ccc(Oc3ccccc3)cc2)c1	IC50 [6]: Not Active
		Cc1cccc(Oc2ccc(C(=O)N(C)c3cccc(C)c3)cc2)c1	IC50 [7]: 0.3 µM; IC50 ([6]; read-out: IC50): 16.1 µM; CC50 at 66 h [5]: 25 µM; Ratio IC50 (Homo sapiens): 54
16%	inactive	COc1cccc(C(=O)N2CCN(c3ccc(C)cc3)CC2)c1	
		COc1cccc(N(C)C(=O)C2CCC(c3ccc(Cl)cc3)CC2)c1 (stereo unspecified)	IC50 [7]: 0.29 µM; IC50 ([6]; read-out: IC50): 60.1 µM; CC50 at 66 h [5]: > 12.5 µM; Ratio IC50 (Homo sapiens): 209
inactive	inactive	COc1cccc(C(=O)N2CCN(c3cccc(C)c3)CC2)c1	
27%	inactive	Cc1cccc(N2CCN(S(=O)(=O)c3cccc(O)c3)CC2)c1	
inactive	inactive	COc1cccc(N2CCN(S(=O)(=O)c3cccc(OC)c3)CC2)c1	
16%	inactive	COc1cccc(S(=O)(=O)N2CCN(c3cccc(C)c3)CC2)c1	

Compound	inhibition [1]	inhibition [2]	also measured
COc1cccc(N(C)C(=O)c2ccc(-c3ccc(C)c(C)c3)cc2)c1	75%		half-life at 1 µM [3]: 1.78 h; viability at 66 h, 6.25 µM [4]: 34%; CC50 at 66 h [5]: < 6.25 µM; Ratio IC50 (Homo sapiens): 44
